The entries come from a sample that favours hits as a whole.
Ec RNAP inh = Escherichia coli RNA polymerase inhibition | P0A8V2 | hit rate 0.2% among 62,000 | E. coli RNA polymerase, fluorescence transcription assay | inhibition, %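 (tested at 10 µM)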; in the data active = inhibition above about 20%;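 also: 0% = enzyme without compound and 100% = no enzyme blank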
AP ELISA ortho = orthogonal test for alternative complement pathway inhibitors; Human serum alternative complement pathway, LPS-coated ELISA, C3 deposition; tested in compound mixtures; inhibition, % at 5 µM; hit rate 0.08% among 62,000;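 active = inhibition above 30% in each of the two pooled mixtures holding the compound, so the lower value exceeds 30%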;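 also: 0% = serum in Mg-EGTA without compound and 100% = EDTA serum blank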
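Assay system: human serum alternative complement pathway, C3 deposition on LPS-coated wells; Dosing: 5 µM per compound in ten-compound mixtures; Detection: Anti-C3 ELISA, OD 450 nm; Buffer or medium: Mg2+-EGTA GVB++ buffer containing human serum at 1:15 dilution; Timing: 1 h at 37 °C; Replication: two different pools per compound.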
HEK293 NFkB inh = lowers PMA/ionomycin-induced NF-kB signal in HEK293 cells; hit rate 0.21% among 62,000; inhibition, % at 3 µM; HEK-293 NF-kB luciferase reporter, luminescence;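 active = inhibition above the mean of all tested compounds plus 3 SD, cut at about 40% in these data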;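 also: 0% = stimulated DMSO wells and 100% = 10 µM reference inhibitor 5653914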
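Material: HEK-293 cells with stable firefly luciferase reporter driven by four HIV NF-kB elements / Also added: PMA plus ionomycin mix as NF-kB-activating stimulus / Compound dosing: 3 µM once, 0.30% DMSO / Times: 1 h pretreatment, 16 h stimulation, 37 °C / Signal: luminescence / Evaluation: per-plate % inhibition versus controls / Benchmarks: DMSO and 10 µM reference inhibitor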
DAT uptake mod = changed human dopamine transporter uptake under cocaine IC80; LLC-PK1 hDAT cells, [14C]-dopamine uptake with cocaine IC80; actives deviate in either direction; Q01959; B-score at 10 µM; hit rate 1.3% among 110,000;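 active = Z score or B-score, a plate-position-corrected score, falls beyond the plate's 99.7% confidence bounds, in either direction; inactive = both scores lie inside the 99.7% bounds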;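 also: scored against the spread of the other compound wells on the same plate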
Target sequence (Q01959 whole entry, looked up): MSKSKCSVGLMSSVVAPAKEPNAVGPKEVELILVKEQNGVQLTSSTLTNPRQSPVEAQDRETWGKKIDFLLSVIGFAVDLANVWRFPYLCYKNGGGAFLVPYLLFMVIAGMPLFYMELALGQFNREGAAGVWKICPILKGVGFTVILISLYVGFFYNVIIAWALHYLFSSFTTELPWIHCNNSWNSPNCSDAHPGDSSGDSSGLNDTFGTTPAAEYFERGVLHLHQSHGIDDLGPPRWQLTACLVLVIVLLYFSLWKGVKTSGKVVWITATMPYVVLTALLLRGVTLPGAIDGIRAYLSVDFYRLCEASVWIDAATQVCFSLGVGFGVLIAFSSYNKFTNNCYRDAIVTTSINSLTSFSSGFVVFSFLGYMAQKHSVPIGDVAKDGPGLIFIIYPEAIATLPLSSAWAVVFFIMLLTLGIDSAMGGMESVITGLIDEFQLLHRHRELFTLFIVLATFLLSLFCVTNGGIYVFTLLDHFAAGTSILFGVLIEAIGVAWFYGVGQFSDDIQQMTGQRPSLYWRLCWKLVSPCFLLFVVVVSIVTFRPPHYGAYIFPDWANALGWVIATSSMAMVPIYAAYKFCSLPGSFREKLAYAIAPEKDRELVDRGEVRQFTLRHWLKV
D1 allo mod = allosteric modulators of human D1 dopamine receptor; HEK293 D1, CRE-luciferase, dopamine EC30 potentiation; actives deviate in either direction; B-score at 10 µM; hit rate 5.9% among 58,000; AID 641;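 active = luminescence count or its row- and column-corrected plate score outside the 99.7% band of the plate's sample wells, on either side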
D1 PAM confirm = D1 receptor (human) allosteric modulation, confirmed | HEK293 D1 CRE-luciferase, dopamine EC30 potentiation; stronger effect = higher value | shares compounds with D1 allo mod | luminescence at 10 µM | AID 642 | hit rate 88% among 2,200;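 active = luminescence in either of two replicates above the same-plate mean plus 3 SD of the low-dose dopamine control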
D1 no dopamine = activates D1 CRE-luciferase signal without dopamine present | shares compounds with D1 allo mod | HEK293 D1 CRE-luciferase, luminescence, no dopamine; stronger effect = higher value | luminescence at 10 µM | hit rate 0.8% among 1,900; in the data active = luminescence above about 3900
Isoprot counter = alters isoproterenol CRE-luciferase response in HEK293 cells; shares compounds with D1 allo mod; HEK293 D1 CRE-luciferase, isoproterenol EC30 counter-screen; calls only at 10 µM; hit rate 63% among 2,200;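 active = luminescence in either replicate above plate mean of wells with a partly effective reference agonist dose plus 3 SD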;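 also: isoproterenol raises cAMP through native beta-adrenoceptor Gs so signal bypasses D1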
Active calls of the source: *; i = inactive; nt = no result shown; + = active, no number.

SMILES	Ec RNAP inh	AP ELISA ortho	HEK293 NFkB inh	DAT uptake mod	D1 allo mod	D1 PAM confirm	D1 no dopamine	Isoprot counter
CCCCCn1c(NCc2ccco2)nc2ccccc21	7	13	15	0.89	6.3*	12176*	1460	i
CCOC(=O)c1[nH]c(C)c(C(=O)OCc2c(C)noc2C)c1C	9	9	13	-0.37	5.1*	7568*	880	+
CN(C(=O)CSc1nc2ccccc2n1CCc1ccccc1)C1CCS(=O)(=O)C1 (stereo unspecified)	6	17	9	1.4	-0.66	nt	nt	nt
COC(=O)C1=C(C)NC(=O)NC1c1cn(-c2ccccc2)nc1-c1cccs1 (stereo unspecified)	-2	2	7	1.2	1.8	nt	nt	nt
CC(C)n1c(SCC(=O)N2c3ccccc3Sc3ccccc32)nc2c1c(=O)n(C)c(=O)n2C	10	11	-10	-0.0085	5.2*	12564*	nt	+
COC(=O)c1cc(C)sc1NC(=O)c1cccnc1	3	31	13	-0.57	5.4*	16836*	1548	+
O=C(NC1=NCCS1)c1csc2ccccc12	1	8	-35	2.6	-0.92	nt	nt	nt
CC(C(=O)NCc1cccnc1)N1C(=O)c2ccccc2C1=O (stereo unspecified)	5	7	12	0.015	-0.65	nt	nt	nt
NC(=O)CSc1nnc(-c2ccc(S(=O)(=O)N3CCCC3)cc2)n1Cc1ccco1	-8	-5	15	0.091	0.65	nt	nt	nt
CC(=O)N1CCC2(CC1)C(C#N)=C(N)Oc1c2sc2nc(C)cc(C)c12	5	6	23	-0.8	4.9*	14572*	1432	i
Cc1cc(C)c(NC(=O)CSc2nnc(SCC(=O)Nc3c(C)cc(C)cc3C)n2N)c(C)c1	nt	nt	nt	-0.53	nt	nt	nt	nt
Cc1ccc(CO/N=C\Cc2snc(Sc3ncc(C(F)(F)F)cc3Cl)c2C#N)cc1	nt	nt	nt	-0.61	nt	nt	nt	nt
CC1Oc2ccccc2N(CC(=O)N(Cc2ccccc2)Cc2ccccn2)C1=O (stereo unspecified)	4	3	2	0.11	0.51	nt	nt	nt
C/C=C/Cn1c(SCc2ccc(Cl)cc2)nc2c1c(=O)[nH]c(=O)n2C	3	7	7	-0.12	7.3*	13964*	1680	+
Cc1cc(-n2nc(C)cc2C)nc(NS(=O)(=O)c2ccccc2)n1	5	4	13	1	3.8*	10456*	1500	i
Cc1cc(OCC(=O)Nn2cnnc2)ccc1Br	7	nt	nt	-0.14	nt	nt	nt	nt
COc1ccc(-c2nnc(SCc3ccccc3F)o2)cc1OC	-2	11	3	-1	12*	22288*	1720	+
Cc1nc(NS(=O)(=O)c2ccccc2)sc1NC(=O)OC(C)C	8	5	nt	-0.53	2.4*	4964	nt	i
O=C(OCC#CCSc1nnc(-c2ccc(Br)cc2)o1)c1ccco1	43*	13	-3	0.89	4.8*	7080*	1620	i
CCc1nc(SCCO)c2oc3ccccc3c2n1	-2	-8	-1	-0.1	10*	17028*	nt	+
CN1CCN(c2ncnc3c2sc2nc(N4CCCC4)c4c(c23)CC(C)(C)OC4)CC1	4	-1	10	nt	nt	nt	nt	nt
CCCc1cc(NCC2CCCO2)n2c(nc3ccccc32)c1C#N (stereo unspecified)	nt	nt	nt	-0.76	nt	nt	nt	nt
CCOCCCNS(=O)(=O)c1ccc(NC(=O)N2c3ccccc3Sc3ccccc32)cc1	nt	nt	nt	0.39	nt	nt	nt	nt
CCOC(=O)c1ccc(Oc2cc(C)nc(SC)n2)cc1	-3	11	17	0.42	3*	8484*	1628	i
N#Cc1c2n(c3c(=O)n(Cc4ccc(Cl)cc4)cnc13)CCCCC2	5	19	21	1.3	11*	13432*	1956	+
COc1ccc(-c2nn(C)c(=O)c3ccccc23)cc1CNC(=O)c1ccco1	nt	nt	15	0.25	4.5*	16184*	1660	+
Cc1ccc(CNC(=O)C(Cc2ccccc2)NS(=O)(=O)c2ccc3c(c2)CCC(=O)N3)cc1 (stereo unspecified)	nt	nt	nt	0.14	nt	nt	nt	nt
COc1ccc(N2CCN(S(=O)(=O)c3cccc4cccnc34)CC2)cc1	11	1	8	0.51	8.7*	19744*	1632	+

Bioassay records deposited in PubChem BioAssay by several laboratories.
